# Laboratory results as given in PubChem BioAssay.
# Active and inactive are the calls of the source.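 How the source made its calls, unless noted: active means inhibition at or above 50% relative to wild type and mutant plate controls; inactive means inhibition below 50%.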
# What was measured:
# [1] = inhibitors of TNFa-induced NFkB p65 translocation, primary screen, imaging, HUVEC, MLSMR starter and 10KST1 sets (AID 438;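 active means inhibition above 20% together with a positive visual image hit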;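 further: compound added about 3h40 before a 20 min TNFalpha stimulation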;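 on inhibition: signal is the nuclear over cytoplasmic p65 intensity ratio per well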); conditions: HUVEC TNFa-induced p65 nuclear translocation; cell count: measured here: nuclei count (cytotoxicity indicator), at 2.08 µM unless noted; inhibition: at 2 µM, stronger effect = higher value unless noted
# [2] = reduction of polyQ htt aggregates in cells – imaging, exon1htt(103Q)mCFP cells, high-content imaging, primary screen (AID 483;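 active means visual image review flags a hit and inhibition of aggregation exceeds 20%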;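 further: compound exposure lasted 3 days before fixation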;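 on nuclei count: percent of the per-plate median nuclei count of sample wells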); conditions: exon1htt(103Q)mCFP cell line, aggregate imaging, at 2 µM; inhibition of aggregation: stronger effect = higher value; nuclei count: measured here: cell count, toxicity
# [3] = endothelial E-selectin expression blockers – imaging, HUVEC, immunofluorescence, MLSMR starter and 10KST1 sets, primary screen (AID 487;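 active means visually confirmed hit in the image check and inhibition above 20%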;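 on inhibition: signal is fraction of cell area covered by stained E-selectin grains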;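 on nuclei count: 100% = median nuclei count of all wells on the same plate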); conditions: HUVEC TNFalpha-induced E-selectin immunofluorescence imaging, at 2 µM; inhibition: stronger effect = higher value; nuclei count: measured here: cell number, toxicity
# [4] = target: Voltage-gated potassium channel subunit beta-2 (Rattus norvegicus) (UniProt P62483); experiment: inhibitors of rat Kvbeta2 reductase activity – biochemical, NADPH fluorescence, primary screen (AID 622;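 active means fluorescence slope higher than the sample average by over 3 SD, cut at about -0.22 in these data, passing the limit was not always enough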;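 further: slope of raw intensity against log time taken from 70 to 1610 s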); conditions: recombinant KvBeta, 4-cyanobenzaldehyde reduction, at 10 µM, stronger effect = higher value
# [5] = target: Voltage-gated potassium channel subunit beta-2 (Rattus norvegicus) (UniProt P62483); experiment: enhancers of rat Kvbeta2 NADPH turnover – biochemical, NADPH fluorescence, primary screen (AID 623;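 active means NADPH fluorescence slope more negative than the mean of all samples by about 3 SD, 99.7% confidence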;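 further: fluorescence intensity change per second fitted from 20 to 320 s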); conditions: Recombinant KvBeta, NADPH fluorescence decrease slope, 10 min; at 10 µM; stronger effect = lower value
# [6] = target: Muscarinic acetylcholine receptor M4 (Homo sapiens) (UniProt P08173); experiment: M4-linked GIRK flux change, two-sided – cell-based, HEK293 M4/GIRK, thallium flux, BTC-AM, M4 allosteric agonist project, primary screen (AID 625;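 active means fluorescence slope after compound addition differing from the mean of all tested samples at 99.7% confidence, mostly higher but some lower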;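 further: thallium influx through GIRK channels coupled to M4 in HEK293 cells with BTC-AM dye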); conditions: at 10 µM, actives lie on both sides
# Method in brief: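 Material: M4/GIRK1/GIRK2 stable HEK293 cell line. Medium: pH 7.3 thallium assay buffer. Dosing: single compound concentration, 10 µM final. Schedule: 1 h dye loading, 2 min kinetic read. Measured by: kinetic fluorescence with BTC-AM dye. Read-out: post-addition slope, 15–24 s, of baseline-normalized fluorescence. Benchmarks: carbachol and DMSO controls.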
# [7] = blockers of RIG-like receptor reporter activation – cell-based, Sendai virus stimulus, luciferase, 10K MLSCN set, TLR/RLR signaling modifier project, primary screen (AID 602276;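 active means inhibition at or above 50% at 10 µM; inactive means inhibition below 50%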;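 further: firefly luciferase from ISG56 promoter only with Renilla not read in this screen; 0% = Sendai virus plus DMSO and 100% = medium plus DMSO without virus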); conditions: HEK293 RL24 IRF3 luciferase reporter, at 10 µM, stronger effect = higher value
# [8] = TLR3 IRF3 reporter activation blockers – cell-based, poly I:C stimulus, luciferase, 10K MLSCN set, primary screen (AID 602277;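 active means inhibition of the reporter signal at or above 50%; inactive means inhibition below 50%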); conditions: HEK293-TLR3 RL24 IRF3 luciferase reporter, at 10 µM, stronger effect = higher value
# [9] = loss of swimming-algae plug formation – whole organism, Chlamydomonas reinhardtii, WT vs cilia-less mutant, absorbance, 96-well, primary screen (AID 463189); conditions: Chlamydomonas reinhardtii gravitaxis, OD600 absorbance, 2 days; at 10 µM; stronger effect = higher value;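 further: 0% = wild type cc124 cells in DMSO and 100% = ciliumless bld1 mutant cells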
# Chain of Muscarinic acetylcholine receptor M4 (Homo sapiens) (P08173 whole entry, looked up): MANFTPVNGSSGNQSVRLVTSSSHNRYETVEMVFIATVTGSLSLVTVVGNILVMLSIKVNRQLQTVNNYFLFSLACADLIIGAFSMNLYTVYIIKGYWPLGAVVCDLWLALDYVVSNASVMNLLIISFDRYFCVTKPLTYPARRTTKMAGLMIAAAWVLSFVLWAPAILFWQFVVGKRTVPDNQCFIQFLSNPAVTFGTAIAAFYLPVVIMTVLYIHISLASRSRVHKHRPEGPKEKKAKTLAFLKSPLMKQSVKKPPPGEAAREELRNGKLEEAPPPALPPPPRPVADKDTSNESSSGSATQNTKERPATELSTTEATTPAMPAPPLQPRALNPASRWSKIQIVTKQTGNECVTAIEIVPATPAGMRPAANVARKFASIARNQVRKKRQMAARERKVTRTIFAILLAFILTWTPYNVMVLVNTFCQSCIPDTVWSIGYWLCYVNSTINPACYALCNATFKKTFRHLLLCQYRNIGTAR
# Chain of Voltage-gated potassium channel subunit beta-2 (Rattus norvegicus) (P62483 whole entry, looked up): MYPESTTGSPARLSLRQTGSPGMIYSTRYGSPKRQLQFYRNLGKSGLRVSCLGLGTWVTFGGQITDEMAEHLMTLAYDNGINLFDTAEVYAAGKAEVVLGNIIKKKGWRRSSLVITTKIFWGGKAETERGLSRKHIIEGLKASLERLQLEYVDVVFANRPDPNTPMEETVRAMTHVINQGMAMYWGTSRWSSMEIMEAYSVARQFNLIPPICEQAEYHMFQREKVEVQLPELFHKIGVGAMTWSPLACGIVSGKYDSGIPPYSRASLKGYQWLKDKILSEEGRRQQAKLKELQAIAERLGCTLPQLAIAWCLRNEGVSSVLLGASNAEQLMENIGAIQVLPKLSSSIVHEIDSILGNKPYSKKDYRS
smiles,measurement,setting,value
CC1(C)CC(=O)C=C(NCCN2CCN(C(=O)Cc3ccc(Cl)cc3)CC2)C1,cell count,[1],706
same,inhibition,[1],-4.2% (inactive)
same,inhibition of aggregation,[2],3% (inactive)
same,nuclei count,[2],120%
same,inhibition,[3],-80.1% (inactive)
same,nuclei count,[3],109%
same,fluorescence slope,[4],-0.463 (inactive)
same,NADPH fluorescence slope,[5],-4.2e-05 (inactive)
same,fluorescence slope,[6],0.00475 (inactive)
same,inhibition,[7],16.3% (inactive)
same,inhibition,[8],9.81% (inactive)
CCCn1c(C)c(C(=O)c2ccc3ccccc3c2)c2ccccc21,inhibition,[9],18.5% (inactive)
O=C1C2CCCN2C(c2ccc(Cl)c(Cl)c2)N1c1ccccn1 (stereo not given),cell count,[1],499
same,inhibition,[1],-2.1% (inactive)
same,inhibition of aggregation,[2],0.2% (inactive)
same,nuclei count,[2],98.4%
same,inhibition,[3],17.4% (inactive)
same,nuclei count,[3],101%
same,fluorescence slope,[4],-0.552 (inactive)
same,NADPH fluorescence slope,[5],-4e-05 (inactive)
same,fluorescence slope,[6],0.00578 (inactive)
same,inhibition,[7],17.8% (inactive)
same,inhibition,[8],12.7% (inactive)
Cc1cc(NC(=O)COC(=O)c2c(C)nn(Cc3ccccc3)c2Cl)no1,cell count,[1],346
same,inhibition,[1],7.3% (inactive)
same,inhibition of aggregation,[2],-4.8% (inactive)
same,nuclei count,[2],90.6%
same,inhibition,[3],-68.8% (inactive)
same,nuclei count,[3],109%
same,fluorescence slope,[4],-0.377 (inactive)
same,NADPH fluorescence slope,[5],-0.000127 (inactive)
same,fluorescence slope,[6],0.00868 (inactive)
same,inhibition,[7],3.25% (inactive)
same,inhibition,[8],12.9% (inactive)
CC1CCN2c3nc4ccccn4c(=O)c3CC3(C(=O)N(C)C(=O)N(C)C3=O)C2C1 (stereo not given),cell count,[1],459
same,inhibition,[1],-8.6% (inactive)
same,inhibition of aggregation,[2],11.4% (inactive)
same,nuclei count,[2],76.7%
same,inhibition,[3],-10% (inactive)
same,nuclei count,[3],95.1%
same,fluorescence slope,[4],-0.523 (inactive)
same,NADPH fluorescence slope,[5],-6.2e-05 (inactive)
same,fluorescence slope,[6],0.00473 (inactive)
same,inhibition,[7],10.8% (inactive)
same,inhibition,[8],16.3% (inactive)
O=C(O)c1nonc1-c1nonc1C(=O)O,cell count,[1],195
same,inhibition,[1],-1.9% (inactive)
same,inhibition of aggregation,[2],14.6% (inactive)
same,nuclei count,[2],99.5%
same,inhibition,[3],-27.8% (inactive)
same,nuclei count,[3],104%
same,fluorescence slope,[4],-0.641 (inactive)
same,NADPH fluorescence slope,[5],-1.4e-05 (inactive)
same,fluorescence slope,[6],0.00379 (inactive)
same,inhibition,[7],17.8% (inactive)
same,inhibition,[8],15.2% (inactive)
CCN1CCN(c2ncnc3ccc(Br)cc23)CC1,cell count,[1],207
same,inhibition,[1],2.1% (inactive)
same,inhibition of aggregation,[2],48% (active)
same,nuclei count,[2],77.2%
same,inhibition,[3],-79% (inactive)
same,nuclei count,[3],99.3%
same,fluorescence slope,[4],-0.583 (inactive)
same,NADPH fluorescence slope,[5],2.1e-06 (inactive)
same,fluorescence slope,[6],0.00395 (inactive)
same,inhibition,[7],13.3% (inactive)
same,inhibition,[8],8.78% (inactive)
O=C(CN1C(=O)CN=C(c2ccccc2)c2ccccc21)NCc1ccco1,cell count,[1],519
same,inhibition,[1],-2.9% (inactive)
same,inhibition of aggregation,[2],-13.4% (inactive)
same,nuclei count,[2],99.4%
same,inhibition,[3],-66.7% (inactive)
same,nuclei count,[3],142%
same,fluorescence slope,[4],-0.571 (inactive)
same,NADPH fluorescence slope,[5],-6.4e-05 (inactive)
same,fluorescence slope,[6],0.00595 (inactive)
same,inhibition,[7],-12.7% (inactive)
same,inhibition,[8],-12.1% (inactive)
COC(=O)c1c(C)n(Cc2ccc3c(c2)OCO3)c2ccc(O)cc12,cell count,[1],598
same,inhibition,[1],2.2% (inactive)
same,inhibition of aggregation,[2],-6.7% (inactive)
same,nuclei count,[2],109%
same,inhibition,[3],30.8% (inactive)
same,nuclei count,[3],90.3%
same,fluorescence slope,[4],-0.528 (inactive)
same,NADPH fluorescence slope,[5],-1.6e-05 (inactive)
same,fluorescence slope,[6],0.0049 (inactive)
same,inhibition,[7],-0.687% (inactive)
same,inhibition,[8],-6.04% (inactive)
CC(O)C(C)OC(=O)[C@@H]1C[C@@H]2c3cccc4c3c(cn4C(C)C)C[C@H]2N(C)C1 (stereo not given in full),inhibition,[9],33.8% (inactive)
CCN(CCCl)Cc1ccccc1Br,inhibition,[9],6.59% (inactive)
CC(C)(O)[C@@H]1[C@H]2OC(=O)[C@@H]1[C@]1(O)C[C@H]3O[C@]34C(=O)O[C@H]2[C@]14C (tested in a mixture with another compound),inhibition,[9],-1.93% (inactive)
CNCCc1ccc(O)c(O)c1,inhibition,[9],8.08% (inactive)
CC(N)Cc1c[nH]c2ccc(OCc3cccs3)cc12 (stereo not given),inhibition,[9],5.48% (inactive)
Cc1[nH]c2ccc(O)cc2c1CCN,inhibition,[9],5.71% (inactive)
CCN(CC)C(=O)N[C@@H]1C=C2c3cccc4[nH]cc(c34)C[C@H]2N(C)C1,inhibition,[9],9.57% (inactive)
CCCN1CC[C@@H]2c3cc(O)ccc3CC[C@@H]21,inhibition,[9],-3.65% (inactive)
CCCN(CCC)[C@@H]1CCc2cccc(O)c2C1,inhibition,[9],-6.71% (inactive)
CC(Cc1ccc(OCC(=O)O)cc1)NCC(O)c1cccc(Cl)c1 (stereo not given),inhibition,[9],1% (inactive)
O=C(O)Cc1cnc[nH]1,inhibition,[9],2.27% (inactive)
O=C(O)C1C2CCC(O2)C1C(=O)O (stereo not given),inhibition,[9],-11.7% (inactive)
C[C@@H](N)Cc1cnc[nH]1,inhibition,[9],-0.522% (inactive)
CN1C2CCC1CC(OC(c1ccccc1)c1ccc(Cl)cc1)C2 (stereo not given),inhibition,[9],11.8% (inactive)
O=P1(N(CCCl)CCCl)NCCCO1 (stereo not given),inhibition,[9],-0.869% (inactive)
CC[C@@]1(O)C(=O)OCc2c1cc1n(c2=O)Cc2cc3ccccc3nc2-1,inhibition,[9],23.3% (inactive)
CC1(C(=O)O)C2CCC(O2)C1(C)C(=O)O (stereo not given),inhibition,[9],-0.9% (inactive)
COC(=O)C1=CCCN(C)C1,inhibition,[9],-3.75% (inactive)
NNCc1cccc(O)c1,inhibition,[9],-4.41% (inactive)
CC(Cc1ccc(O)cc1)NCC(O)c1cc(O)cc(O)c1 (stereo not given),inhibition,[9],1.02% (inactive)
c1ccc2sc(C3(N4CCCCC4)CCCCC3)cc2c1,inhibition,[9],-0.941% (inactive)
C=CCN1C[C@@H](C)N([C@H](c2ccc(C(=O)N(CC)CC)cc2)c2cccc(OC)c2)C[C@@H]1C,inhibition,[9],-6.39% (inactive)
NCCc1c[nH]c2ccc(C(N)=O)cc12,inhibition,[9],4.98% (inactive)
COc1cc(CC(C)N)c(OC)cc1I (stereo not given),inhibition,[9],-7.42% (inactive)
C[C@@H]1O[C@H](C[N+](C)(C)C)C[C@H]1O,inhibition,[9],3.38% (inactive)
CCS(=O)(=O)Nc1cccc(C(=C2CCCCC2)c2cnc[nH]2)c1,inhibition,[9],2.69% (inactive)
